From PubChem
An excerpt weighted towards active compounds, which were near 0.77% of everything screened.
bIAP inhibitor – bovine intestinal alkaline phosphatase inhibitors, primary screen, selectivity assay for TNAP inhibitor project, biochemical, bovine IAP, CDP-star luminescence | alkaline phosphatase, intestinal [Bos taurus] | 190,000 tested, under 10 active | inhibition, % at 20 µM | purified bovine IAP, 30 min;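 active = over 50% inhibition of intestinal alkaline phosphatase at 20 µM in the single-dose screen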
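Assay system: bovine IAP enzyme; medium: DEA buffer 100 mM, pH 9.8, with MgCl2 1.0 mM, ZnCl2 0.02 mM; doses: 20 µM single dose; incubation: enzyme reaction for 30 min at room temperature; detection: CDP-star luminescence signal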
mIAP act – activators of mouse IAP, primary screen, biochemical, luminescence, uHTS | intestinal alkaline phosphatase [Mus musculus] | muIAP, CDP-Star luminescence, 30 min; hits give high values; 1 = vehicle-only enzyme signal, 0 = enzyme-free wells | activation factor at 10 µM | hit rate 0.24% among 330,000 | AID 2805, 2010;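 active = activation factor of at least 2 at 20 µM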
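Assay system: mouse IAP enzyme; reagent: chemiluminescent substrate CDP-Star; dosing: test compounds delivered from DMSO solution; schedule: 30 min at room temperature; measured by: luminescence from enzymatic CDP-Star hydrolysis; controls: DMSO-only wells and no-enzyme negative control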
mIAP inh – inhibitors of mouse IAP, primary screen, biochemical, luminescence, uHTS. intestinal alkaline phosphatase [Mus musculus]. purified mouse IAP, CDP-Star luminescence, 30 min. inhibition, % at 10 µM. hit rate 0.2% among 330,000;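 active = inhibition of at least 40% at 10 µM in the primary screen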;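 note: plate controls were DMSO with enzyme for no effect and no enzyme wells for full effect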
hIAP inh – human IAP inhibitors, primary screen, biochemical, luminescence, uHTS | Intestinal-type alkaline phosphatase (Homo sapiens), P09923 | purified IAP, CDP-Star luminescence, 30 min | inhibition, % at 10 µM | hit rate 0.12% among 330,000 | AID 2544, 2010;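 active = inhibition reaching a set limit with compound at 10 µM in the primary screen, cut at about 35% in these data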;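 note: plate controls were DMSO wells with enzyme for no effect and no-enzyme buffer wells for full effect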
Target sequence (P09923 whole entry, looked up): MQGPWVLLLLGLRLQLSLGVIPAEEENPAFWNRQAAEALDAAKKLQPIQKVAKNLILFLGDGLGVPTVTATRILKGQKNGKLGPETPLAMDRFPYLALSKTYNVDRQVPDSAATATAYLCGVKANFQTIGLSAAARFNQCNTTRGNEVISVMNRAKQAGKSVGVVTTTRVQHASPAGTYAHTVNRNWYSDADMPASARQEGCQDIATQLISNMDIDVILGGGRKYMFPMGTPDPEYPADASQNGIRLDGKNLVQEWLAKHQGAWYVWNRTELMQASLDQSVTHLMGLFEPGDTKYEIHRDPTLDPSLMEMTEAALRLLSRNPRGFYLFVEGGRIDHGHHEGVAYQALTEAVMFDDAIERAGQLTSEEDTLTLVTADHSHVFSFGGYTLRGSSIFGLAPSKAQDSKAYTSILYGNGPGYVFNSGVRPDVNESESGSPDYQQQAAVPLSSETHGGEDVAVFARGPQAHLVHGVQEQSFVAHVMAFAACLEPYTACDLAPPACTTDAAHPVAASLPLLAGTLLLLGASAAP
bIAP activator – bovine intestinal alkaline phosphatase activators, primary screen, biochemical, bovine IAP, CDP-star luminescence; alkaline phosphatase, intestinal [Bos taurus]; purified bovine IAP, 30 min; hits give high values; fold of DMSO-control signal, blank-subtracted; activation factor at 20 µM; hit rate 0.17% among 200,000;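 active = activation factor of 2 or more at 20 µM, a signal rise over negative controls twice the positive control's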
hIAP activ – human IAP activators, primary screen, biochemical, luminescence, uHTS; hit rate 0.16% among 330,000; activation factor at 10 µM; AID 2524, 2010; purified human IAP, CDP-Star luminescence, 30 min; hits give high values; 1 = vehicle-only enzyme, 0 = enzyme-free background;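 active = activation factor of the enzyme at least 2-fold when tested at 20 µM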
hIAP act conf – human IAP activators, confirmation, biochemical, luminescence, single concentration, uHTS hits | shares compounds with hIAP activ | purified IAP, CDP-Star luminescence, 30 min; hits give low values | activation (%Activity, negative = activation), % at 8.3 µM | hit rate 10% among 880 | AID 434926, 2010;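 active = at least twofold enzyme activation in any of six single-dose repeats, which the averaged readout prints as negative percent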
mIAP inh confirm – inhibitors of mouse IAP, confirmation, biochemical, luminescence, single concentration. shares compounds with mIAP inh. hit rate 4.7% among 11,000. purified mouse IAP, CDP-Star luminescence, 30 min. inhibition, % at 10 µM;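 active = inhibition of at least 40% at 10 µM in either of the two replicates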;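 note: plate controls were DMSO wells with enzyme for no effect and buffer wells lacking enzyme for full effect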
* = called active by the depositor; i = inactive; nt = not tested or not shown.

SMILES	bIAP inhibitor	mIAP act	mIAP inh	hIAP inh	bIAP activator	hIAP activ	others
Cc1ccc(-c2nc(N3CCOCC3)s[n+]2-c2ccccc2)cc1	8	nt	nt	nt	0.9	nt
COc1cc2[nH]c(=O)n(-c3ccccc3)c(=O)c2cc1OC	23	1	-3	9	0.8	0.91
CN(C)c1nc(-c2ccccc2)[n+](C)s1	1	0.94	6	42*	1	0.58	hIAP act conf=7
O=C1NC(=O)N(Cc2ccccc2)C(=O)/C1=C/C=C/c1ccco1	nt	0.43	57*	1	nt	0.99	mIAP inh confirm=66*
Cc1cccc(OCCn2cccc2/C=C2/C(=O)NC(=O)N(Cc3ccco3)C2=O)c1	nt	0.6	40*	10	nt	0.9	mIAP inh confirm=57*
CCNC(=O)NNC(=O)C1CC(c2cccnc2)=NO1 (stereo not drawn)	9	1	-5	-6	0.9	1.1
O=C1NC(=S)N(c2ccccc2)C(=O)C1C(c1ccncc1)C1C(=O)NC(=S)N(c2ccccc2)C1=O (stereo not drawn)	-1	0.92	8	2	1	0.98
C=CCN1C(=O)NC(=O)/C(=C\c2ccc(-c3ccccc3[N+](=O)[O-])o2)C1=O	0	0.89	11	-7	1	1.1
CCN(CC)c1ccc(/C=C2\C(=O)NC(=O)N(CC3CCCO3)C2=O)cc1 (stereo not drawn)	nt	0.89	11	5	0.2	0.95
N[C@@H](CCl)C(=O)O	nt	1.1	-5	-28	nt	1.3
O=C1NC(=O)N(c2ccccc2F)C(=O)/C1=C/c1ccc(Sc2nc3ccccc3[nH]2)o1	13	nt	nt	nt	0.9	nt
CCN(CC)c1ccc(/C=C2/C(=O)NC(=O)N(Cc3ccco3)C2=O)cc1	20	0.39	61*	-9	0.8	1.1	mIAP inh confirm=46*
CCOc1ccc2nc(N=Nc3c(O)[nH]c(=S)[nH]c3=O)sc2c1	34	0.56	44*	16	0.7	0.84
Nc1nonc1C(=O)N/N=C/c1ccc([N+](=O)[O-])o1	4	0.45	55*	-2	1	1	mIAP inh confirm=72*
O=C1NC(=O)N(Cc2ccco2)C(=O)/C1=C/c1ccc(-c2cccc([N+](=O)[O-])c2)o1	15	0.39	61*	14	0.9	0.86	mIAP inh confirm=68*
CCOc1cc2c(cc1OCC)-n1cccc1C(c1ccc(OC)c(O)c1)NC2 (stereo not drawn)	nt	1	-3	-1	nt	1
Cc1cccc(C(O)(C(=O)NNC(=O)CN2CCN(C)CC2)c2cccc(C)c2)c1	-129	1	0	-75	2.3*	1.7
CC(C)Cc1nnc(NC(=O)CCC(=O)N2CCC3(CC2)OCCO3)s1	nt	1.1	-7	-133	nt	2.3*	hIAP act conf=-77
Cc1ccc(CN2C3CCCC2CC(NC(=O)Nc2cccc(F)c2)C3)cc1 (stereo not drawn)	i	11*	i	-117	6.7*	2.2*	hIAP act conf=-4;mIAP inh confirm=-348
NC(Cc1cc(O)c(O)cc1O)C(=O)O (stereo not drawn)	nt	0.17	84*	-17	nt	1.2	mIAP inh confirm=88*
CC(C)CCP(=O)(O)c1ccccc1	-1	0.89	11	9	1	0.91
CCN1c2nc3ccccn3c(=O)c2CC2(C(=O)N(C)C(=O)N(C)C2=O)C1C (stereo not drawn)	18	1	-2	-13	0.8	1.1
N/C(=N\[N+](=O)[O-])N/N=C/c1ccc(O)cc1	-2	0.98	2	17	1	0.83
